{"source": "ChEMBL document CHEMBL1132688", "about": "“Synthesis of a series of 4-benzyloxyaniline analogues as neuronal N-type calcium channel blockers with improved anticonvulsant and analgesic properties” (J Med Chem, 1999)", "key": {"[1]": {"system": "Mus musculus", "assay": "Anticonvulsant activity at 30 mg/kg tested against audiogenic seizure model using DBA/2 mice", "type": "functional", "how_it_was_run": "(§1)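 Male DBA/2 mice, 3–4 weeks old (6.5–12 g, 20–23 days), n = 5 per dose, given iv into retro-orbital sinus; tested 15 or 45 min post-dose with sound stimulus until tonic extension or max 60 s. Value is percentage of mice without tonic seizure.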"}, "[2]": {"target": "Voltage-dependent N-type calcium channel subunit alpha-1B (Homo sapiens, UniProt Q00975)", "sequence (Q00975 whole entry)": "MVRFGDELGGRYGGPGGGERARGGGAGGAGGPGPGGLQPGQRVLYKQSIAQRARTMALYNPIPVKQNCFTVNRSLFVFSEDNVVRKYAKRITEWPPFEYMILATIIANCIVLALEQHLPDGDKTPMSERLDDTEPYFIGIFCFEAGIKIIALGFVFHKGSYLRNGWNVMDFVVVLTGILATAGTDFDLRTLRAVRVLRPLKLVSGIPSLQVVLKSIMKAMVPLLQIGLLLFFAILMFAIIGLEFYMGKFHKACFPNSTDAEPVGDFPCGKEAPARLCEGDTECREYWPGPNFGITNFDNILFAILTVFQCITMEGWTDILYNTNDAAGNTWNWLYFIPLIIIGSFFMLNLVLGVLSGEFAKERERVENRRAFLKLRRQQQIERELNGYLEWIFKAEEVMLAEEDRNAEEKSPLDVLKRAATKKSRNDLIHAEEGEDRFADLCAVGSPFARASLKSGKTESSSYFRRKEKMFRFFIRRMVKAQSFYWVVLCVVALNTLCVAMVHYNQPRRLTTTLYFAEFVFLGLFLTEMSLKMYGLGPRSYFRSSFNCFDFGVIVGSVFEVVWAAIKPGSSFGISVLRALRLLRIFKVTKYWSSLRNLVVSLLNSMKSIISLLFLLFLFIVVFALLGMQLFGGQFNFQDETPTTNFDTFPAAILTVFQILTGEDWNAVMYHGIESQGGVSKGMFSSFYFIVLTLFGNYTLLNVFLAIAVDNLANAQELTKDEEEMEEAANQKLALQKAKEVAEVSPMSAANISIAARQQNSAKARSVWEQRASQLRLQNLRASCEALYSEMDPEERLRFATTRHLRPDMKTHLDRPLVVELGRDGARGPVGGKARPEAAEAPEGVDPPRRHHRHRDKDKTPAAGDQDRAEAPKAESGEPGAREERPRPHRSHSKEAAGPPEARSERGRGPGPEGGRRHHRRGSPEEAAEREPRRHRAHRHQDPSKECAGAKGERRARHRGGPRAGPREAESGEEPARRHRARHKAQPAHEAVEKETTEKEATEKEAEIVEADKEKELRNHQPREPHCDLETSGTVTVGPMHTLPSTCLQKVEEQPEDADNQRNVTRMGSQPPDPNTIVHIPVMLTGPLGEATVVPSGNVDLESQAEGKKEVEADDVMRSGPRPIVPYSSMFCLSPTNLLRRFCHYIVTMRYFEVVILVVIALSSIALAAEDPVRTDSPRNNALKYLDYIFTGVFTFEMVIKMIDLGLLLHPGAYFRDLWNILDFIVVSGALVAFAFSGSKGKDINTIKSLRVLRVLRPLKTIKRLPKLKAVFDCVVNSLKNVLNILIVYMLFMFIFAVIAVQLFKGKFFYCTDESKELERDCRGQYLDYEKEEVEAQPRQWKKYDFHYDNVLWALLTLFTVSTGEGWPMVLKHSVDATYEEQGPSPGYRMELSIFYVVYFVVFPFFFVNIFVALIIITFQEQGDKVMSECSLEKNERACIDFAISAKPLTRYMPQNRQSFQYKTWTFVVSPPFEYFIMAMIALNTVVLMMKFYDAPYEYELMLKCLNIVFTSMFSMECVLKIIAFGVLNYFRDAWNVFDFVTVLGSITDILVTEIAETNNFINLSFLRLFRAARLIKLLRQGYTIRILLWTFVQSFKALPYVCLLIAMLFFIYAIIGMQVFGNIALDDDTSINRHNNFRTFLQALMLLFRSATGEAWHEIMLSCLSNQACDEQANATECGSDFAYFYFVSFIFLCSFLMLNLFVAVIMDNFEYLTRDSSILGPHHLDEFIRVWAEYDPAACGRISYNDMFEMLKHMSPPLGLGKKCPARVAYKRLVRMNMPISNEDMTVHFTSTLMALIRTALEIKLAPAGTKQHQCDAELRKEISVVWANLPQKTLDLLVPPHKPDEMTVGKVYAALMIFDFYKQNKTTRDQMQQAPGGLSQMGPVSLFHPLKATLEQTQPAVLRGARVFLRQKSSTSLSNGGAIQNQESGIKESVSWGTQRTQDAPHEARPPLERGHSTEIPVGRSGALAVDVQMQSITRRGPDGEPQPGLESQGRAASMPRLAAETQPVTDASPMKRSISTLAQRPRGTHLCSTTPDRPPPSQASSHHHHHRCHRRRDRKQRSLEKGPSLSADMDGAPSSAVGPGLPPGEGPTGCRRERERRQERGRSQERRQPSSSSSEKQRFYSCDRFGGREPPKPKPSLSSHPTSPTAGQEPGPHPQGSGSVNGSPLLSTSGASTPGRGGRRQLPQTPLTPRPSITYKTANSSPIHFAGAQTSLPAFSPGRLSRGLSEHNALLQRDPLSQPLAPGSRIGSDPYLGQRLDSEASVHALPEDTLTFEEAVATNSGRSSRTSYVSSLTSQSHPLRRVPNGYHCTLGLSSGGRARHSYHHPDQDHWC", "assay": "Inhibition of N-type calcium channels in IMR32 human neuroblastoma cells", "type": "functional", "how_it_was_run": "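Differentiated IMR32 cells (dibutyryl cAMP 1 mM + BrdU 2.5 μM, 7–13 days), Indo-1 AM loaded; 10 min compound preincubation at 30 °C with 5 μM nitrendipine; high-K+ depolarization, fluorescence ratio 400/490 nm (ex 350 nm). Percent inhibition of K+-evoked Ca2+ rise; IC50 from five-point curves, four-parameter logistic fit.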"}, "[3]": {"system": "Mus musculus", "assay": "Anticonvulsant activity at 10 mg/kg tested against audiogenic seizure model using DBA/2 mice", "type": "functional", "how_it_was_run": "as §1"}, "[4]": {"assay": "solubility at pH 7.4", "type": "physicochemical", "conditions": "buffer", "how_it_was_run": "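DMSO solution diluted 20-fold into PBS with 25 mM potassium phosphate pH 7.4 (final 5% DMSO) to precipitate; stirred 1 h at 22 °C, centrifuged 20000g 5 min; supernatant quantified by HPLC against DMSO standard.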"}, "[5]": {"assay": "solubility at pH 4", "type": "physicochemical", "conditions": "buffer"}, "[6]": {"organism": "Mus musculus", "assay": "Anticonvulsant activity against audiogenic seizure model using DBA/2 mice", "type": "functional", "how_it_was_run": "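Male DBA/2 mice, 3–4 weeks old (6.5–12 g, 20–23 days); iv dosing into retro-orbital sinus, tested 15 or 45 min later. Sound stimulus in enclosed chamber until tonic extension or max 60 s. Tonic seizure occurrence used for ED50 by probit analysis; each mouse used once per time/dose point.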"}}, "data": [{"smiles": "CC(C)C[C@H](NC(=O)N1CCCCCC1)C(=O)N1CCC(Nc2ccc(OCc3ccccc3)cc2)CC1", "values": [{"measurement": "Anticonulsant activity", "setting": "[1]", "result": 60, "unit": "%"}]}, {"smiles": "CC(C)=CCN(C[C@H](C)NC(=O)[C@H](CC(C)C)NC(=O)N1CCCCCC1)c1ccc(OCc2ccccc2)cc1", "values": [{"measurement": "IC50", "setting": "[2]", "result": 1000, "unit": "nM"}]}, {"smiles": "CC(C)=CCN(c1ccc(OCc2ccccc2)cc1)C1CCN(C(=O)[C@H](CC(C)C)NC(=O)N2CCCCCC2)CC1", "values": [{"measurement": "Anticonulsant activity", "setting": "[1]", "result": 0, "unit": "%"}]}, {"smiles": "CC(C)=CCN(c1ccc(OCc2ccccc2)cc1)C1CCCN(C(=O)[C@H](CC(C)C)NC(=O)N2CCCCCC2)C1", "note": "(stereo partly drawn)", "values": [{"measurement": "IC50", "setting": "[2]", "result": 1500, "unit": "nM"}]}, {"smiles": "CCN(c1ccc(OCc2ccccc2)cc1)C1CCN(C(=O)[C@H](CC(C)C)NC(=O)N2CCCCCC2)CC1", "values": [{"measurement": "Anticonulsant activity", "setting": "[1]", "result": 0, "unit": "%"}]}, {"smiles": "CC(C)=CCN(c1ccc(OCc2ccccc2)cc1)C1CCN(C(=O)[C@H](CC(C)C)NCCC(C)C)CC1", "values": [{"measurement": "Anticonulsant activity", "setting": "[3]", "result": 20, "unit": "%"}]}, {"smiles": "CC(C)C[C@H](NC(=O)N1CCCCCC1)C(=O)N1CCC(N(CCC(C)O)c2ccc(OCc3ccccc3)cc2)CC1", "note": "(stereo partly drawn)", "values": [{"measurement": "solubility", "setting": "[4]", "result": 4, "unit": "µM"}, {"measurement": "IC50", "setting": "[2]", "result": 4600, "unit": "nM"}]}, {"smiles": "CC(C)=CCN(c1ccc(OCc2ccccc2)cc1)C1CCN(C(=O)[C@@H](N)CC(C)C)CC1", "values": [{"measurement": "solubility", "setting": "[5]", "result": 100000, "unit": "µM"}, {"measurement": "solubility", "setting": "[4]", "result": 87, "unit": "µM"}, {"measurement": "ED50", "setting": "[6]", "result": 6, "unit": "mg/kg"}, {"measurement": "IC50", "setting": "[2]", "result": 670, "unit": "nM"}]}, {"smiles": "CC(C)=CCN(c1ccc(OCc2ccccc2)cc1)C1CCNCC1", "values": [{"measurement": "IC50", "setting": "[2]", "result": 4700, "unit": "nM"}]}]}
